Published values pooled from the literature.
AHR: Aryl hydrocarbon receptor (AHR, Homo sapiens, UniProt P35869)
SLC10A2: Ileal sodium/bile acid cotransporter (SLC10A2, Homo sapiens, UniProt Q12908)

The EC50 of COC(=O)c1ccc(C(=O)c2c[nH]c3ccccc23)cc1 is reported as over 10 µM (AHR; reporter gene, agonist, luciferase).
With O=C(N[C@H]1COC(=O)[C@@H](NC(=O)c2cccc(O)c2O)COC(=O)[C@@H](NC(=O)c2cccc(O)c2O)COC1=O)c1cccc(O)c1O the Kd was 0.0036 µM (Neutrophil gelatinase-associated lipocalin (LCN2, Homo sapiens, UniProt P80188, C107S); binding, fluorescence; pH 7.4).
With COC(=O)c1cccc(C(=O)c2c[nH]c3c2ccc2ccccc23)n1 the EC50 was 0.015 µM (AHR; reporter gene, agonist, luciferase).
With COC(=O)C1=C(C)NC(C)=C(C(=O)OCC(C)C)C1c1ccccc1[N+](=O)[O-] (stereo not drawn) the Ki was 4.77 µM (SLC10A2; transporter uptake, inhibitor).
The EC50 of COC(=O)c1cccc(C(=O)c2c[nH]c3c4c(ccc23)CCC4)n1 is reported as 0.031 µM (AHR; reporter gene, agonist, luciferase).
With Cc1cc2nc3c(=O)[nH]c(=O)nc-3n(C[C@H](O)[C@H](O)[C@H](O)COP(=O)(O)OP(=O)(O)OC[C@H]3O[C@@H](n4cnc5c(N)ncnc54)[C@H](O)[C@@H]3O)c2cc1C the Kd was 0.842 µM (Splicing factor 1 (Homo sapiens, UniProt Q15637); binding; lysate).
CC(C)c1cc(C2CCCN2C(=O)c2cc(-c3ccc4c(c3)OCO4)on2)no1 (stereo not drawn) gave an EC50 of 0.01 µM (Cannabinoid receptor 2 (CNR2, Homo sapiens, UniProt P34972); cAMP, agonist, TR-FRET).
CCOC(=O)C1=C(C)NC(C)=C(C(=O)OCC)C1c1c(F)c(F)c(F)c(F)c1F has a Ki of 23.1 µM (SLC10A2; transporter uptake, inhibitor).
For N=C(N)c1ccc(CN)cc1, the Kd was 1700 µM (Coagulation factor X (F10, Homo sapiens, UniProt P00742); binding, BLI).
For C=CCSCC1Nc2cc(Cl)c(S(N)(=O)=O)cc2S(=O)(=O)N1 (stereo not drawn), the Ki was 391 µM (SLC10A2; transporter uptake, inhibitor).
CN(C)C(=O)c1cccc(C(=O)c2c[nH]c3ccccc23)n1 gave an EC50 of 0.351 µM (AHR; reporter gene, agonist, luciferase).
CC[C@H](C)C(=O)O[C@H]1C[C@H](O)C=C2C=C[C@H](C)[C@H](CC[C@@H](O)C[C@@H](O)CC(=O)O)[C@H]21 gave a Ki of 1360 µM (SLC10A2; transporter uptake, inhibitor).
CSCC[C@H](NC(=O)[C@@H](NC(=O)[C@@H](N)Cc1ccc(O)cc1)C(C)C)C(=O)NCC(=O)N[C@@H](Cc1c[nH]cn1)C(=O)N[C@@H](Cc1ccccc1)C(=O)O has an EC50 of over 100 µM (Melanocortin receptor 5 (MC5R, Homo sapiens, UniProt P33032); reporter gene, agonist).
C[C@]12C=CC(=O)C=C1CC[C@@H]1[C@@H]2C(=O)C[C@@]2(C)[C@H]1CC[C@]2(O)C(=O)CO gave a Ki of 1480 µM (SLC10A2; transporter uptake, inhibitor).
With C#Cc1cccc(Nc2ncnc3cc(OC)c(OCCCCCCC(=O)NO)cc23)c1 the Kd was 7.38 µM (Polyamine deacetylase HDAC10 (HDAC10, Homo sapiens, UniProt Q969S8); cell-free assay).
